Experimental data reported in ChEMBL document CHEMBL1909525, “Synthesis and anticonvulsant activity of novel 2,6-diketopiperazine derivatives. Part 1: perhydropyrrole[1,2-a]pyrazines” (Eur J Med Chem, 2011).
Activity calls are given as the source filed them. The rule behind the calls is not given here.

How the values were obtained:
Mus musculus [1] = assay: Anticonvulsant activity in albino Carworth Farms No.1 mouse assessed as protection against electric-current for 3 secs-induced seizure at 100 mg/kg, ip after 4 hrs by 6Hz minimal clonic seizure test; assay type: functional, organism-based; design: dose 100 mg/kg
Procedure, shortened: (§1)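 6 Hz psychomotor seizure test in mice. Compound given i.p. as a suspension in 0.5% methylcellulose. Corneal stimulation at 32 mA, 0.2-ms monopolar rectangular pulses at 6 Hz for 3 s, from a constant-current device. Tests run 0.25–4 h after dosing. A mouse counted as protected if it resumed normal exploratory behaviour within 10 s; scored as protected/tested.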

Mus musculus [2] = assay: Anticonvulsant activity in albino Carworth Farms No.1 mouse assessed as protection against subcutaneous metrazol-induced seizure at 30 mg/kg, ip after 4 hrs; assay type: functional, organism-based; design: dose 30 mg/kg
Procedure, shortened: (§2)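 Mouse scMET test. Compound given i.p. (30, 100 or 300 mg/kg) in 0.5% methylcellulose. Pentylenetetrazole 85 mg/kg (CD97) given s.c. at 0.5 or 4 h, then mice observed for 30 min. Protection is absence of clonic spasms; scored as protected/tested.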

Mus musculus [3] = assay: Anticonvulsant activity in albino Carworth Farms No.1 mouse assessed as protection against subcutaneous metrazol-induced seizure at 300 mg/kg, ip after 0.5 hrs; assay type: functional, organism-based; design: dose 300 mg/kg; procedure, shortened: as §2
Mus musculus [4] = assay: Neurotoxicity in albino Carworth Farms No.1 mouse assessed as motor impairment at 30 mg/kg, ip after 0.5 hrs by rotarod test; assay type: toxicity, organism-based; design: dose 30 mg/kg, route intraperitoneal; conditions: in vivo
Procedure, shortened: (§3)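 Rotorod neurotoxicity in mice at 6 r.p.m. Compound given i.p. (30, 100, 300 mg/kg) in 0.5% methylcellulose; tested at 30 min and 4 h. Impairment is inability to keep equilibrium on the rod for a given time; scored as impaired/tested.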

Mus musculus [5] = assay: Anticonvulsant activity in albino Carworth Farms No.1 mouse assessed as protection against maximal electroshock-induced seizure at 100 mg/kg, ip after 4 hrs; assay type: functional, organism-based; design: dose 100 mg/kg
Procedure, shortened: (§4)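 Mouse MES test with compound given i.p. (30, 100 or 300 mg/kg) in 0.5% methylcellulose; tested at 0.5 and 4 h. Corneal stimulus of 50 mA at 60 Hz for 0.2 s, electrodes primed with 0.5% butacaine in 0.9% NaCl. Protection is abolition of hindlimb tonic extension; scored as protected/tested.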

Mus musculus [6] = assay: Neurotoxicity in albino Carworth Farms No.1 mouse assessed as motor impairment at 100 mg/kg, ip after 2 hrs by rotarod test; assay type: toxicity, organism-based; design: dose 100 mg/kg, route intraperitoneal; conditions: in vivo
Procedure, shortened: (§5)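 Rotorod neurotoxicity in mice (18–25 g) following i.p. dosing of a suspension in 0.5% methylcellulose in water, tested at intervals between 0.25 and 4 h. Impairment was scored as failure to keep equilibrium on a 6 r.p.m. rod, reported as number impaired/number tested.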

Mus musculus [7] = assay: Anticonvulsant activity in albino Carworth Farms No.1 mouse assessed as protection against maximal electroshock-induced seizure at 300 mg/kg, ip after 0.5 hrs; assay type: functional, organism-based; design: dose 300 mg/kg; procedure, shortened: as §4
Mus musculus [8] = assay: Anticonvulsant activity in albino Carworth Farms No.1 mouse assessed as protection against electric-current for 3 secs-induced seizure at 100 mg/kg, ip after 0.25 hrs by 6Hz minimal clonic seizure test; assay type: functional, organism-based; design: dose 100 mg/kg; procedure, shortened: as §1
Mus musculus [9] = assay: Anticonvulsant activity in albino Carworth Farms No.1 mouse assessed as protection against maximal electroshock-induced seizure at 30 mg/kg, ip after 0.5 hrs; assay type: functional, organism-based; design: dose 30 mg/kg; procedure, shortened: as §4
Mus musculus [10] = assay: Anticonvulsant activity in albino Carworth Farms No.1 mouse assessed as protection against subcutaneous metrazol-induced seizure at 30 mg/kg, ip after 0.5 hrs; assay type: functional, organism-based; design: dose 30 mg/kg; procedure, shortened: as §2
Mus musculus [11] = assay: Anticonvulsant activity in albino Carworth Farms No.1 mouse assessed as protection against maximal electroshock-induced seizure at 300 mg/kg, ip after 4 hrs; assay type: functional, organism-based; design: dose 300 mg/kg; procedure, shortened: as §4
Mus musculus [12] = assay: Anticonvulsant activity in albino Carworth Farms No.1 mouse assessed as protection against subcutaneous metrazol-induced seizure at 100 mg/kg, ip after 0.5 hrs; assay type: functional, organism-based; design: dose 100 mg/kg; procedure, shortened: as §2
Mus musculus [13] = assay: Anticonvulsant activity in albino Carworth Farms No.1 mouse assessed as protection against electric-current for 3 secs-induced seizure at 100 mg/kg, ip after 2 hrs by 6Hz minimal clonic seizure test; assay type: functional, organism-based; design: dose 100 mg/kg; procedure, shortened: as §1
Mus musculus [14] = assay: Anticonvulsant activity in albino Carworth Farms No.1 mouse assessed as protection against electric-current for 3 secs-induced seizure at 100 mg/kg, ip after 1 hr by 6Hz minimal clonic seizure test; assay type: functional, organism-based; design: dose 100 mg/kg; procedure, shortened: as §1
Mus musculus [15] = assay: Neurotoxicity in albino Carworth Farms No.1 mouse assessed as motor impairment at 100 mg/kg, ip after 0.25 hrs by rotarod test; assay type: toxicity, organism-based; design: dose 100 mg/kg, route intraperitoneal; conditions: in vivo; procedure, shortened: as §5
Mus musculus [16] = assay: Neurotoxicity in albino Carworth Farms No.1 mouse assessed as motor impairment at 300 mg/kg, ip after 0.5 hrs by rotarod test; assay type: toxicity, organism-based; design: dose 300 mg/kg, route intraperitoneal; conditions: in vivo; procedure, shortened: as §3
Mus musculus [17] = assay: Neurotoxicity in albino Carworth Farms No.1 mouse assessed as motor impairment at 100 mg/kg, ip after 0.5 hrs by rotarod test; assay type: toxicity, organism-based; design: dose 100 mg/kg, route intraperitoneal; conditions: in vivo; procedure, shortened: as §3
Mus musculus [18] = assay: Anticonvulsant activity in albino Carworth Farms No.1 mouse assessed as protection against subcutaneous metrazol-induced seizure at 100 mg/kg, ip after 4 hrs; assay type: functional, organism-based; design: dose 100 mg/kg; procedure, shortened: as §2
Mus musculus [19] = assay: Anticonvulsant activity in albino Carworth Farms No.1 mouse assessed as protection against maximal electroshock-induced seizure at 100 mg/kg, ip after 0.5 hrs; assay type: functional, organism-based; design: dose 100 mg/kg; procedure, shortened: as §4
Mus musculus [20] = assay: Anticonvulsant activity in albino Carworth Farms No.1 mouse assessed as protection against maximal electroshock-induced seizure at 30 mg/kg, ip after 4 hrs; assay type: functional, organism-based; design: dose 30 mg/kg; procedure, shortened: as §4
Mus musculus [21] = assay: Neurotoxicity in albino Carworth Farms No.1 mouse assessed as motor impairment at 300 mg/kg, ip after 4 hrs by rotarod test; assay type: toxicity, organism-based; design: dose 300 mg/kg, route intraperitoneal; conditions: in vivo; procedure, shortened: as §3
Mus musculus [22] = assay: Neurotoxicity in albino Carworth Farms No.1 mouse assessed as motor impairment at 100 mg/kg, ip after 1 hr by rotarod test; assay type: toxicity, organism-based; design: dose 100 mg/kg, route intraperitoneal; conditions: in vivo; procedure, shortened: as §5
Mus musculus [23] = assay: Anticonvulsant activity in albino Carworth Farms No.1 mouse assessed as protection against subcutaneous metrazol-induced seizure at 300 mg/kg, ip after 4 hrs; assay type: functional, organism-based; design: dose 300 mg/kg; procedure, shortened: as §2
Mus musculus [24] = assay: Neurotoxicity in albino Carworth Farms No.1 mouse assessed as motor impairment at 30 mg/kg, ip after 4 hrs by rotarod test; assay type: toxicity, organism-based; design: dose 30 mg/kg, route intraperitoneal; conditions: in vivo; procedure, shortened: as §3
Mus musculus [25] = assay: Neurotoxicity in albino Carworth Farms No.1 mouse assessed as motor impairment at 100 mg/kg, ip after 4 hrs by rotarod test; assay type: toxicity, organism-based; design: dose 100 mg/kg, route intraperitoneal; conditions: in vivo; procedure, shortened: as §3

With O=C1[C@@H]2CCCN2[C@H](c2ccccc2)C(=O)N1CCc1ccccc1 the Activity (Mus musculus [1]) was “inactive”, the Activity (Mus musculus [2]) was “inactive” and the Activity (Mus musculus [3]) was “inactive”. For the same compound, the Activity (Mus musculus [4]) was “Non-toxic”, the Activity (Mus musculus [5]) was “inactive” and the Activity (Mus musculus [6]) was “Non-toxic”. The Activity (Mus musculus [7]) was “inactive”, the Activity (Mus musculus [8]) was “inactive” and the Activity (Mus musculus [9]) was “inactive”. The Activity (Mus musculus [10]) was “inactive”, the Activity (Mus musculus [11]) was “inactive” and the Activity (Mus musculus [12]) was “inactive”. For the same compound, the Activity (Mus musculus [13]) was “inactive”, the Activity (Mus musculus [14]) was “inactive” and the Activity (Mus musculus [15]) was “Non-toxic”. The Activity (Mus musculus [16]) was “Non-toxic”, the Activity (Mus musculus [17]) was “Non-toxic” and the Activity (Mus musculus [18]) was “inactive”. For the same compound, the Activity (Mus musculus [19]) was “inactive”, the Activity (Mus musculus [20]) was “inactive” and the Activity (Mus musculus [21]) was “Non-toxic”. For the same compound, the Activity (Mus musculus [22]) was “Non-toxic”, the Activity (Mus musculus [23]) was “inactive” and the Activity (Mus musculus [24]) was “Non-toxic”. The Activity (Mus musculus [25]) was “Non-toxic”.
